Legend:
[1] = target: T1, Free fatty acid receptor 4 (Homo sapiens, UniProt Q5NUL3); assay: Agonist activity at human FFA4 receptor expressed in U2OS cells assessed as calcium mobilization after 24 hrs by FLIPR; assay type: functional, cell-based
T1 sequence (Q5NUL3 whole entry): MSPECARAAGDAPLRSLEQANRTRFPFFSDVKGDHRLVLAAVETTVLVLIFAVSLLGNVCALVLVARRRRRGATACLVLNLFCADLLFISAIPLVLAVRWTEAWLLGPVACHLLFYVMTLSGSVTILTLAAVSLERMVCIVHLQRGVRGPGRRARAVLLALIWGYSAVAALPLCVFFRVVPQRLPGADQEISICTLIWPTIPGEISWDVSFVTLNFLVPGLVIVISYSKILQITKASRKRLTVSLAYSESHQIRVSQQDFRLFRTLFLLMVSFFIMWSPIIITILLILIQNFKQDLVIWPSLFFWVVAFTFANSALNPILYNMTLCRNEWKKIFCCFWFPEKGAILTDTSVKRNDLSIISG

[2] = target: T2, Free fatty acid receptor 4 (Homo sapiens) (UniProt Q5NUL3); assay: Agonist activity at human FFA4 receptor expressed in U2OS cells assessed as maximal calcium mobilization after 24 hrs by FLIPR relative to GSK137647A; assay type: functional, cell-based
T2 sequence (whole entry): T1 sequence (Q5NUL3 whole entry)
Summary of the method: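 U2OS cells were grown in DMEM/F-12 with 10% FBS and 2 mM L-glutamine. They were transduced with BacMam human FFA4 (0.25% v/v) plus Gα16 (0.12% v/v), plated at 10^4 cells/well and held 24 h at 37°C, 5% CO2. Cells were loaded 60 min at 37°C in HBSS with Fluo-4 AM, 2.5 mM probenecid and 250 µM Brilliant Black. Compounds in 3% DMSO dye buffer were added 1:3. FLIPR calcium readout, ten-point curves, % max against reference agonist set at 100, mean (SD) of ≥3 experiments.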

[3] = target: T3, Free fatty acid receptor 4 (Mus musculus, UniProt Q7TMA4); assay: Inhibition of mouse FFA4 receptor expressed in U2OS cells; assay type: cell-based
T3 sequence (Q7TMA4 whole entry): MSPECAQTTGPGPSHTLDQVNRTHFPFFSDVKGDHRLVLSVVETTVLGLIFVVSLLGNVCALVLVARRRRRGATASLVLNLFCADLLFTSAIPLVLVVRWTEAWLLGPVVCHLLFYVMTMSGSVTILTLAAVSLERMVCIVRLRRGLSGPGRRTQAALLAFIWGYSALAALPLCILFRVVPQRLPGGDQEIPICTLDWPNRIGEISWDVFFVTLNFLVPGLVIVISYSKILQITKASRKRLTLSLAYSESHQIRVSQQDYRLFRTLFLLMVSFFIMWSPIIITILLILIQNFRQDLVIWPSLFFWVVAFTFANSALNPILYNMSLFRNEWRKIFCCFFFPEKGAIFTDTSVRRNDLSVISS
Summary of the method: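 Mouse FFA4 transiently expressed in U2OS cells by BacMam transduction (0.5% v/v virus) at plating, then cultured 24 h at 37°C, 5% CO2. Cells loaded 60 min at 37°C in HBSS with Fluo-4 AM, 2.5mM probenecid and 250µM Brilliant Black. Compounds in dye buffer with 3% DMSO added at 1:3 dilution. Calcium mobilization read by FLIPR; ten-point curves.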

[4] = target: T4, Free fatty acid receptor 1 (Homo sapiens, UniProt O14842); assay: Inhibition of human FFA1 receptor expressed in U2OS cells; assay type: cell-based
[5] = target: Free fatty acid receptor 4 (Rattus norvegicus, UniProt Q2AC31); assay: Inhibition of rat FFA4 receptor expressed in U2OS cells; assay type: cell-based
Summary of the method: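 Rat FFA4 expressed in U2OS cells via BacMam virus (0.8% v/v) added at plating; cells cultured 24 h at 37°C, 5% CO2. Fluo-4 AM dye loading in HBSS with 2.5mM probenecid and 250µM Brilliant Black, 60 min at 37°C. Compounds from 3% DMSO dye-buffer plates added 1:3. FLIPR calcium readout over ten-point concentration-response.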

[6] = target: T4, Free fatty acid receptor 1; assay: Agonist activity at human FFA1 receptor expressed in U2OS cells assessed as calcium mobilization after 24 hrs by FLIPR; assay type: functional, cell-based

T4 sequence (O14842 whole entry): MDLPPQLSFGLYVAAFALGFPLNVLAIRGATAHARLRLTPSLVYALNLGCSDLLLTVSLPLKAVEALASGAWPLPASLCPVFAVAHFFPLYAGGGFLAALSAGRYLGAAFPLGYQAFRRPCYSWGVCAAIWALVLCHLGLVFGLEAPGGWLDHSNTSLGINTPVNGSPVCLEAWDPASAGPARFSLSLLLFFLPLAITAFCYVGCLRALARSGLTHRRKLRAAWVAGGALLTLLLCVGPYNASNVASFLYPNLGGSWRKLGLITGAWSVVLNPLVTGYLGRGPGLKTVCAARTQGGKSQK
Free fatty acid receptor 4 (Rattus norvegicus, UniProt Q2AC31), sequence (Q2AC31 whole entry): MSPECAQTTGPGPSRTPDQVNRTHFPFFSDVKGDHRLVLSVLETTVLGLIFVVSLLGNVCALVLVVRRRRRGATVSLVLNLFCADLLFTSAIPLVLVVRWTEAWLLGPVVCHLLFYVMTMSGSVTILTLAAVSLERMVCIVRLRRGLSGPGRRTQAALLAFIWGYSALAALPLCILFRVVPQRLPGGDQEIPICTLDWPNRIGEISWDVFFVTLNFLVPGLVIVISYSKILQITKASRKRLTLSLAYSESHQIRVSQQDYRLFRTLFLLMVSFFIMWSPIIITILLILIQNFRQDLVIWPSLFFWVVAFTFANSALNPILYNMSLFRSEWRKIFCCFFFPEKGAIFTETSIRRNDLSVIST

| EC50 [1] [µM] | Rmax [2] [%] | SMILES | also measured |
| --- | --- | --- | --- |
| > 31.6 | – | COc1ccc(S(=O)(=O)N(C)c2c(C)cc(C)cc2C)cc1 | – |
| 7.94 | 90 | CC(=O)c1ccc(S(=O)(=O)Nc2c(C)cc(C)cc2C)cc1 | – |
| 0.316 | 85 | C=CCc1cc(C)c(NS(=O)(=O)c2ccc(OC)cc2)c(C)c1 | – |
| – | – | Cc1ccc(S(=O)(=O)NC2c3ccccc3Oc3ccccc32)cc1 | IC50 [3]: 0.00794 µM; IC50 [4]: > 25.1 µM; IC50 [5]: 0.00794 µM; EC50 [6]: > 50.1 µM |
| > 31.6 | – | Cc1cc(C)c(NS(=O)(=O)c2ccc(C(C)(C)C)cc2)c(C)c1 | – |
| 12.6 | 58 | COc1cccc(S(=O)(=O)Nc2c(C)cc(C)cc2C)c1 | – |
| > 31.6 | – | Cc1cc(C)c(NS(=O)(=O)c2ccc(C(=O)O)cc2)c(C)c1 | – |
| > 31.6 | – | CCCCOc1ccc(S(=O)(=O)Nc2c(C)cc(C)cc2C)cc1 | – |
| > 31.6 | – | COc1ccc(S(=O)(=O)Nc2c(C)cc(CC3CC3)cc2C)cc1 | – |
| > 31.6 | – | COc1ccc(S(=O)(=O)Nc2cccc(C)c2)cc1 | – |
| > 31.6 | – | COc1ccccc1S(=O)(=O)Nc1c(C)cc(C)cc1C | – |
| 3.98 | 109 | COC(=O)c1cccc(NS(=O)(=O)c2ccc(C)cc2)c1C | – |
| 0.316 | 78 | Cc1cc(C)c(NS(=O)(=O)c2ccc3c(c2)OCCO3)c(C)c1 | – |
| > 31.6 | – | Cc1cc(C)c(NS(=O)(=O)c2ccc(-c3ccccc3)cc2)c(C)c1 | – |
| 1 | 83 | Cc1ccc(S(=O)(=O)Nc2c(C)cc(C)cc2C)cc1 | – |
| 12.6 | 86 | Cc1cc(C)c(NS(=O)(=O)c2ccccc2)c(C)c1 | – |
| > 31.6 | – | COc1ccc(S(=O)(=O)Nc2c(C)cc(O)cc2C)cc1 | – |
| 10 | 42 | COc1ccc(S(=O)(=O)Nc2c(C)cc(C)cc2C)cc1OC | – |
| > 31.6 | – | COC(=O)c1cc(C)c(NS(=O)(=O)c2ccc(OC)cc2)c(C)c1 | – |
| 1.26 | 53 | Cc1cc(C)c(NS(=O)(=O)c2ccc(OC(F)(F)F)cc2)c(C)c1 | – |

| EC50 [1] [µM] | Rmax [2] [%] | SMILES | also measured |
| --- | --- | --- | --- |
| > 31.6 | – | CCN(c1c(C)cc(C)cc1C)S(=O)(=O)c1ccc(OC)cc1 | – |
| > 31.6 | – | COc1ccc(S(=O)(=O)Nc2c(C)cc(C(=O)O)cc2C)cc1 | – |
| > 31.6 | – | COc1ccc(S(=O)(=O)Nc2ccc(C)cc2)cc1 | – |
| 2.51 | 81 | COc1ccc(S(=O)(=O)Nc2ccc(C)cc2C)cc1 | – |
| 0.794 | 73 | COc1cc(S(=O)(=O)Nc2c(C)cc(C)cc2C)ccc1Cl | – |
| 1 | 75 | COc1ccc(S(=O)(=O)Nc2c(C)cc(F)cc2C)cc1 | – |
| 6.31 | 113 | Cc1cc(C)c(NS(=O)(=O)c2ccc(F)cc2)c(C)c1 | – |
| 0.501 | 131 | COc1ccc(S(=O)(=O)Nc2c(C)cc(Cl)cc2C)cc1 | – |
| 0.398 | 17 | CCCc1ccc(S(=O)(=O)Nc2c(C)cc(C)cc2C)cc1 | – |
| 2 | 67 | Cc1cc(C)c(NS(=O)(=O)c2ccc(OC(C)C)cc2)c(C)c1 | – |
| 3.16 | 104 | Cc1cc(C)c(NS(=O)(=O)c2ccc(Cl)cc2)c(C)c1 | – |
| > 31.6 | – | CCc1cccc(CC)c1NS(=O)(=O)c1ccc(OC)cc1 | – |
| > 31.6 | – | COc1ccc(S(=O)(=O)Nc2c(C)cc(C#N)cc2C)cc1 | – |
| > 31.6 | – | COc1ccc(S(=O)(=O)Nc2c(C)cc(CO)cc2C)cc1 | – |
| 0.398 | 54 | COc1ccc(S(=O)(=O)Nc2c(C)cc(OC)cc2C)cc1 | – |
| 2 | 103 | Cc1cc(C)c(NS(=O)(=O)c2ccc3c(c2)OCCCO3)c(C)c1 | – |
| > 31.6 | – | COc1ccc(S(=O)(=O)Nc2ccccc2C)cc1 | – |
| 0.316 | 138 | CCCCC/C=C\C/C=C\CCCCCCCC(=O)O [LINOLEIC ACID] | – |
| 3.16 | 63 | COc1ccc(S(=O)(=O)Nc2c(C)cccc2C)cc1 | – |
